In ChEMBL document CHEMBL1146343, “Synthesis and activity of Combretastatin A-4 analogues: 1,2,3-thiadiazoles as potent antitumor agents” (Bioorg Med Chem Lett, 2007) one finds Activity and inhibition in vivo data, which are given here for 1 compound.

The structures appear in SMILES notation.

Data set [1] relates to Mus musculus. As to the kind of experiment: Toxicity in mouse implanted with S180 cells at 50 mg/kg, ip after 2 days. The format is organism-based, CCRF S-180. Also on record: dose 50 mg/kg, route intraperitoneal. The conditions noted are these: in vivo, 48 h. The gist of the method: (§1)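 Mouse S180 sarcoma transplant model; drug given i.p. daily, with an NS-treated control group (n = 20) and 10 mice per treated group. At the end, animals were euthanized and tumors excised and weighed. Inhibition rate is relative to the control. Body weight and surviving mouse numbers were recorded at the start and end. Significance was set at p < 0.01.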

Data set [2] relates to CCRF S-180. As to the kind of experiment: Antitumor activity in mouse implanted with S180 cells at 50 mg/kg, ip after 2 days. The format is functional. The conditions noted are these: CCRF S-180, ip, 48 h, route intraperitoneal. In short, it runs like this: as §1
Data set [3] deals with Mus musculus. Kind of data set: Effect on body weight in mouse implanted with S180 cells at 50 mg/kg, ip after 2 days. Particulars: route intraperitoneal. The data set is classed as functional, CCRF S-180. In short, it runs like this:
as §1

One may read the inhibition in vivo as the relative decrease from the control value, in per cent. On to `O=c1[nH]cc(F)c(=O)[nH]1` [FLUOROURACIL], for which the figures for the Activity entry in data set [1] and in data set [3] were “Non-toxic” and 23 g, respectively. In addition, the inhibition in vivo at 50 mg/kg in data set [2] amounted to 80.4%.
